Measurements pooled from the literature.

For `O=C(/C=C/c1ccc(CN(CCO)CCc2c[nH]c3ccccc23)cc1)NO`, the solubility was 4100 µg/mL (simulated gastric fluid; 48 h, pH 2, 25 °C, acidic).
`Cc1cc(Nc2ccc(Cl)cc2)n2nc(C(C)(F)F)nc2n1` gave a solubility of 77 to 150 µM (nephelometry; aqueous buffer; pH 6.5).
`COc1cccc(OC)c1-c1nc(C(=O)N[C@@H](CC(C)C)C(=O)O)cn1-c1cccc2ccccc12` gave a solubility of 103 µg/mL (aqueous buffer; pH 5).
`CC(C)C[C@H](NC(=O)[C@H](CCc1ccccc1)NC(=O)CN1CCOCC1)C(=O)N[C@@H](Cc1ccccc1)C(=O)N[C@@H](CC(C)C)C(=O)[C@@]1(C)CO1` gave a solubility of 1.56 µM (PBS; 24 h, pH 7.4, 37 °C).
The solubility of `CS(=O)(=O)N1CCN(Cc2cc3nc(-c4cccc5[nH]ncc45)nc(N4CCOCC4)c3s2)CC1` is reported as 1 µg/mL (FaSSIF).
For `NCCCCNc1nc2cc(Cl)ccc2n1Cc1ccccc1`, the solubility was at least 200 µM (shake flask; aqueous buffer; 20 h, pH 6.5, 25 °C).
With `CC(C)CC(=O)N1CCC[C@H](COc2cccc3c2C(N)=NS(=O)(=O)N3)C1` the solubility was 1230 µM (ethanol).
With `c1ccc(CNc2nc(N3CCNc4ccccc43)nc3ccccc23)cc1` the solubility was over 36 µg/mL (aqueous buffer; pH 5).
The solubility of `O=C(Nc1c2c(cc3c1CCC3)CCC2)NS(=O)(=O)/C=C/c1nccs1` is reported as under 5 µg/mL (simulated gastric fluid; 24 h, 37 °C, acidic).
`CC#Cc1cncc(-c2ccc3c(c2)[C@@]2(N=C(C)C(N)=N2)[C@]2(CC[C@H](OC)CC2)C3)c1` has a solubility of over 10000 µg/mL (simulated gastric fluid; 25 °C, acidic).
`O=C(NCCN1CCCC1)c1cc(-c2ccc(CN3CCOCC3)cc2)nc2ccc(F)cc12` gave a solubility of over 6490 µM (simulated gastric fluid; 4 h, pH 2, 37 °C, acidic).
`CN1CCN(C2CCN(c3nccc4[nH]c(-c5cc(F)cc(F)c5)nc34)CC2)CC1` has a solubility of over 200 µM (shake flask; aqueous buffer; pH 6.5).
With `CCCCCCCCCCCCN1CCCC1=O` the solubility was 21 µM (PBS; 48 h, pH 7.4, 25 °C).
For `Cc1cccc(F)c1N1CCC(N2Cc3cn(CC(C)(F)F)nc3N(Cc3ccccc3C(F)(F)F)C2=O)CC1`, the solubility was 10 µM (aqueous buffer; pH 7.4).
`CN1CCC(N2CCN(c3nccc4[nH]c(-c5ccc(F)c(F)c5)nc34)CC2)CC1` has a solubility of over 200 µM (shake flask; aqueous buffer; pH 6.5).
For `CC(C)(C)n1nc(-c2cnc3cc(OC4CCC4)ccc3c2)c(C(N)=O)c1N`, the solubility was 3.7 µM (PBS; pH 6.5, 25 °C).
For `Cc1ccc(Nc2nc(NCc3ccccc3)c3ccccc3n2)cc1F`, the solubility was 0.05 µg/mL (aqueous buffer; pH 7.4).
The solubility of `N=C(N)NCc1ccc(NC(=O)C23CCC(C(=O)Nc4ccc(C5=CCN(C(=N)N)CC5)cc4)(CC2)CC3)cc1` is reported as 46 µg/mL (shake flask; aqueous buffer; pH 7.4).
`COc1cc2ncnc3c2cc1OCCOCCOc1cc(F)c(Cl)cc1N3` gave a solubility of 0.131 to 0.174 µg/mL (HPLC; aqueous buffer; 24 h).
`CCCN(C)Cc1cc(-c2[nH]c3cccc(F)c3c(=O)c2C)ccc1Cc1ccc(OC(F)(F)F)cc1` has a solubility of under 0.2 µM (PBS; pH 7.4).
With `NCCNc1nc2cc(Cl)ccc2n1Cc1ccccc1` the solubility was at least 200 µM (shake flask; aqueous buffer; 20 h, pH 6.5, 25 °C).
`COc1cccc(OC)c1-c1nc(C(=O)N[C@@H](CC(C)C)C(=O)O)cn1-c1ccnc2cc(Cl)ccc12` gave a solubility of over 52 µg/mL (aqueous buffer; pH 5).
The solubility of `OCc1n(Cc2ccc3ccccc3c2)cc[n+]1Cc1ccc2ccccc2c1.[Br-]` is reported as under 500 µg/mL (water).
`COCc1nn(Cc2ccc(Cn3ccccc3=O)cc2)cc1C(=O)NCc1c(F)ccc(OC)c1F` gave a solubility of 9 µg/mL (FaSSIF; 4 h, pH 1.6).
`Cc1ccc(F)cc1Nc1nc(NCc2ccccc2)c2ccccc2n1` has a solubility of 0.04 µg/mL (aqueous buffer; pH 7.4).
The solubility of `CCc1nc2nc(C)cc(Nc3ccc(C(F)(F)F)cc3)n2n1` is reported as 39 to 78 µM (nephelometry; aqueous buffer; pH 6.5).
With `CCn1c(-c2nc3ccc(C(=O)N4CCCC(N)C4)cc3n2C)cc2ccccc21` (centres unmarked) the solubility was 243 µM (aqueous buffer).
`C[C@@H]1CN(c2nc3cc(Cl)ccc3n2Cc2ccccc2)C[C@H](C)N1` has a solubility of 140 µM (shake flask; aqueous buffer; 20 h, pH 6.5, 25 °C).
For `Cc1nnc(CCCCCN)nn1.Cl`, the solubility was over 500000 µM (water).
For `O=C(Nc1c(F)cccc1C(=O)O)c1ccc(-c2ccccc2)cc1`, the solubility was 80 µM (shake flask; aqueous buffer; 24 h, pH 6.5, 25 °C).
For `FC(F)(F)c1ccc2c(c1)nc(N1CCNCC1)n2Cc1ccccc1`, the solubility was 200 µM (shake flask; aqueous buffer; 20 h, pH 6.5, 25 °C).
`Cc1cc2[nH]c(-c3cc(F)cc(F)c3)nc2c(N2CCC(CN3CCN(C)CC3)CC2)n1` gave a solubility of over 200 µM (shake flask; aqueous buffer; pH 6.5).
The solubility of `O=C(Nc1ccc(S(=O)(=O)N2CCC(Cl)CC2)cc1)c1ccc([N+](=O)[O-])o1` is reported as 9.2 µM (aqueous buffer; pH 6.2).
The solubility of `COc1cc(OC)cc(N(CCNC(C)C)c2ccc3ncc(-c4cnn(C)c4)nc3c2)c1` is reported as 23200 µg/mL (aqueous buffer; pH 3.96).
The solubility of `OCCOc1cccc2c(NCc3ccccc3)nc(N3CCOc4ccccc43)nc12` is reported as 0.43 µg/mL (aqueous buffer; pH 7.4).
`CS(=O)(=O)c1ncn2c(NCc3c(F)ccc4c3CCO4)ncc(-c3ccc(C4CC4)nc3)c12` has a solubility of 26.5 µg/mL (FaSSIF).
`CC(C)Oc1ccc2cc(-c3nn(C(C)(C)C)c(N)c3C(N)=O)cnc2c1` has a solubility of over 100 µM (PBS; pH 6.5, 25 °C).
The solubility of `COc1cccc2c(NCc3ccccc3)nc(-n3c(=O)oc4ccccc43)nc12` is reported as 0.02 µg/mL (aqueous buffer; pH 5).
`Cc1ccc(S(=O)(=O)NCc2ccc(C(=O)NCCN(Cc3ccccc3)C(C)C)cc2)cc1` gave a solubility of 0.79 µg/mL (aqueous buffer; pH 7.4).
`CCC(F)(F)c1nc2nc(C)cc(Nc3ccc(C(F)(F)F)cc3)n2n1` has a solubility of 17 to 34 µM (nephelometry; aqueous buffer; pH 6.5).
`O=C(O)Cc1ccccc1Nc1c(Cl)cccc1Cl` gave a solubility of 1940 µg/mL (PBS; pH 7.4).
`CC[C@H](C)[C@H](NC(=O)[C@H](CO)NC(=O)[C@H](CCCNC(=N)N)NC(C)=O)C(=O)N[C@H]1CSSC[C@@H](C(=O)N[C@H](C(N)=O)[C@@H](C)O)NC(=O)[C@H](CCCNC(=N)N)NC(=O)[C@H](Cc2c[nH]cn2)NC(=O)[C@H](C)NC(=O)CNC(=O)[C@H](Cc2c[nH]c3ccccc23)NC(=O)[C@H](CC(=O)O)NC(=O)[C@H](CCC(N)=O)NC(=O)[C@H](Cc2c[nH]c3ccccc23)NC(=O)[C@H](C(C)C)NC1=O` gave a solubility of 3690 µg/mL (PBS; pH 7.4).
For `CCOc1ccc2cc(-c3nn(C(C)C)c(N)c3C(N)=O)cnc2c1`, the solubility was 99 µM (PBS; pH 6.5, 25 °C).
`COCc1nc2nc(C)cc(Nc3ccc(S(F)(F)(F)(F)F)cc3)n2n1` has a solubility of 63 to 130 µM (nephelometry; aqueous buffer; pH 6.5).
`CC(=O)Oc1ccccc1C(=O)O` has a solubility of 12600 µg/mL (PBS; pH 7.4).
`COc1cc(/C=C/C(=O)CC(=O)/C=C/c2ccc(O)c(OC)c2)ccc1O` gave a solubility of 0.56 µg/mL (absorbance; water).
For `COC(=O)c1ccc(N)cc1`, the solubility was 1800 µg/mL (PBS; pH 7.4).
`COCCOCCOCc1n(Cc2ccc3ccccc3n2)c2ccccc2[n+]1Cc1ccc2ccccc2n1.[Cl-]` gave a solubility of over 40000 µg/mL (water).
`Clc1cccc(Nc2nc(NCc3cccc(Br)c3)c3ccccc3n2)c1` gave a solubility of 0.1 µg/mL (aqueous buffer; pH 5).
For `CN(C)CCCN1c2ccccc2Sc2ccc(Cl)cc21`, the solubility was 810 µg/mL (FaSSIF; 24 h, pH 7.4, 37 °C).
For `CC(C)(C)n1nc(-c2cnc3cc(OCC4CC4)ccc3c2)c(C(N)=O)c1N`, the solubility was 26.8 µM (PBS; pH 6.5, 25 °C).
With `Nc1cccc(S(=O)(=O)N2CCCN(S(=O)(=O)c3ccc4c(c3)OCCO4)CC2)c1` the solubility was 29 µg/mL (aqueous buffer).
The solubility of `Cc1cc(F)cc(Nc2nc(NCc3ccccc3)c3ccccc3n2)c1` is reported as 0.05 µg/mL (aqueous buffer; pH 5).
The solubility of `CCCn1nc(C(=O)N2CCCCC2)c2c1CCC(NCCN1CCCCC1)C2` (centres unmarked) is reported as 1740 µM (PBS; 16 h, pH 7.4).
The solubility of `COc1cccc2c(NCc3ccccc3)nc(N3CCNc4ccccc43)nc12` is reported as 28.2 µg/mL (aqueous buffer; pH 5).
`CCc1nc2nc(C)cc(Nc3ccc(Cl)cc3)n2n1` gave a solubility of 170 to 350 µM (nephelometry; aqueous buffer; pH 6.5).
